Shown are actives, neighbours in structure and some others; about 2% of the full set was active somewhere.
HTRA1 inh: blocks human HTRA1 serine peptidase; Q92743; hit rate 0.5% among 340,000; inhibition, % at 5.96 µM; recombinant HTRA1, FP-rhodamine activity-based probe, fluorescence polarization; in the data active means inhibition above about 36%
SIAE inh: inhibitors of human sialic acid acetylesterase SIAE. Q9HAT2. SIAE FP-Rh probe binding, fluorescence polarization. inhibition, % at 9.66 µM. hit rate 0.69% among 370,000. AID 1053197;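 active means inhibition above a cutoff: mean of compounds within the control limits plus 3 SD of those, cut at about 17% in these data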
TDP2 inh: TDP2 (human) inhibition, absorbance primary screen. O95551. recombinant TDP2, T5PNP hydrolysis, p-nitrophenol absorbance 415 nm. inhibition, % at 12.8 µM. hit rate 0.34% among 370,000. AID 720702;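 active means inhibition above the mean of all tested compounds plus 3 SD, set per campaign, cut at about 25% in these data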
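Read-out basis: percent inhibition. System: recombinant human TDP2. Buffer or medium: Mg2+-containing Tris-HCl buffer, pH 7.5. Repeats: single replicate. Timing: reaction 2 h, 37 °C. Benchmarks: high control without enzyme, low control DMSO plus TDP2. Probe or stimulus: 5 mM T5PNP. Doses: 12.8 µM only. Measured by: epi absorbance of p-nitrophenol freed from T5PNP by hydrolysis.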
PAD4 FP inh: inhibitors of human PAD4; recombinant PAD4, RCA probe fluorescence polarization; inhibition, % at 6.36 µM; hit rate 0.41% among 330,000; AID 485272;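 active means percent inhibition above a cutoff equal to the mean of all tested compounds plus 3 SD, cut at about 15% in these data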
Target sequence (Q9UM07 whole entry, looked up): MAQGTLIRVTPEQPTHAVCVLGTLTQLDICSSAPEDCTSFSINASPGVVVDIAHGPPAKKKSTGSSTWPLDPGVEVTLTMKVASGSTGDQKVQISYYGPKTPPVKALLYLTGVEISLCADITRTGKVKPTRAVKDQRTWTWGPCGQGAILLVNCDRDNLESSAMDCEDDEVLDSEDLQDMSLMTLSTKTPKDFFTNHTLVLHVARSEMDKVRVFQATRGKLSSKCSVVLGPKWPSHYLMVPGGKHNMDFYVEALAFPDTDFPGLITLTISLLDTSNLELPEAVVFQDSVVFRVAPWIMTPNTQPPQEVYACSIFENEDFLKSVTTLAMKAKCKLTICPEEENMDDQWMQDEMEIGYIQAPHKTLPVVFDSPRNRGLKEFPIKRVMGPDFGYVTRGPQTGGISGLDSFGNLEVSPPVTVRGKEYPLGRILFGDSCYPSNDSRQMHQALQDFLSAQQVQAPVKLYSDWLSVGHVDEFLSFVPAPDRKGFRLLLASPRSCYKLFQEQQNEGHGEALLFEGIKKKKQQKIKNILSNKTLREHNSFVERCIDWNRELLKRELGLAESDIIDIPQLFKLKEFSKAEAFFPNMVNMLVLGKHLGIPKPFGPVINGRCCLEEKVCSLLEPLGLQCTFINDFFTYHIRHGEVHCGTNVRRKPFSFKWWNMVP
mABHD4 FP: inhibits mouse alpha/beta hydrolase domain 4; purified mABHD4, FP-Rh probe fluorescence polarization; Q8VD66; inhibition, % at 8.92 µM; hit rate 0.54% among 370,000; AID 720543;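 active means inhibition exceeding the mean over every tested compound plus 3 SD, cut at about 30% in these data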
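System: mouse ABHD4 enzyme, wild type / Medium: HEPES pH 7.0, NaCl, Pluronic buffer / Reagent: FP-Rh activity-based fluorescent probe / Control set: S159A mutant high control, sample median low control / Detection: fluorescence polarization with parallel and perpendicular emission, 525/598 nm / Schedule: 45 min + 60 min at 25 °C / Compound dosing: 8.92 µM, single dose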
TCR-CD3 inh: blocks the human TCR-CD3 interaction. hit rate 0.37% among 360,000. TAMRA-labeled TCR probe fluorescence, biochemical. inhibition, % at 9.4 µM;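 further: recombinant mutant TCR 2C K166C tagged with TAMRA read by polarization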
HTRA1 conf: confirmation of human HTRA1 inhibitors. hit rate 66% among 1,600. recombinant HTRA1, FP-rhodamine activity-based probe, fluorescence polarization. inhibition, % at 5.96 µM. shares compounds with HTRA1 inh. AID 540248;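 active means mean inhibition over three repeats above a set limit taken from the earlier primary screen, cut at about 37% in these data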;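 further: inhibitors block probe binding so polarization drops and inhibition rises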
BSA probe FL: BSA probe counter-screen for TCR-CD3 inhibitors; shares compounds with TCR-CD3 inh; TAMRA-labeled BSA probe fluorescence counterscreen; inhibition, % at 9.4 µM; hit rate 10% among 1,200; in the data active means inhibition above about 23%
TCR-CD3 conf: confirmation of human TCR-CD3 interaction inhibitors; shares compounds with TCR-CD3 inh; TAMRA-labeled TCR probe fluorescence binding assay; inhibition, % at 9.4 µM; hit rate 48% among 1,200
ABHD4 confirm: ABHD4 (mouse) inhibition, FP confirmation; shares compounds with mABHD4 FP; purified mABHD4, FP-Rh probe fluorescence polarization; inhibition, % at 8.92 µM; hit rate 55% among 1,800;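 active means mean inhibition across replicates above the hit cutoff set in the primary screen, cut at about 30% in these data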
A number is an active result; 0 = inactive; - = no result shown; + = active, no number; ! = not confirmed by another sample. Unless noted, no stated cut-off is given here; in the data, active means inhibition above about 19%; inactive means the rest.

SMILES	HTRA1 inh	SIAE inh	TDP2 inh	PAD4 FP inh	mABHD4 FP	TCR-CD3 inh	HTRA1 conf	ABHD4 confirm	others
O=c1ccc2[n+]([O-])c3ccc(O)cc3oc-2c1	141.2	-	0	-	+	-	+	+
O=C1CCC[C@H]2C[C@H](NCc3ccc(F)cc3F)CC[C@]23CCCN13	-	0	0	-	0	-	-	-
CC(C1SC(=S)NC1=O)C1SC(=S)NC1=O (centres undefined)	60.2	0	0	-	45.9	0	47.5	0
Oc1ccc(/C=N/Nc2ccnc3cc(Cl)ccc23)cc1O	42.3	0	0	0	34.9	0	71.7	62.7
Cc1cccc(NC(=O)NCc2ccc3c(c2)cc(C)n3C)c1	40.2	0	0	0	41.7	34.1	0	0	BSA probe FL=0;TCR-CD3 conf=0
NC(=S)NN=Cc1nccc2c(C(F)(F)F)cccc12	68.9	0	0	-	31.2	0	79.8	31.9
Cc1cccnc1Nc1nc(-c2ccc(O)c(O)c2)cs1	80.9	0	0	0	35.2	0	69.7	43.2
CCOc1ccccc1N1CCN(C2=C(NS(=O)(=O)c3cccs3)C(=O)c3ccccc3C2=O)CC1	63.2	0	0	0	48.4	0	67.5	61.7
COC(=O)c1ccc(C(=O)OC)c(NC(=O)CN2CCN(c3ccccc3OC)CC2)c1	0	0	0	0	0	0	-	-
COc1cc(/C=C2/C(=O)NN(c3ccc(Cl)c(Cl)c3)C2=O)cc([N+](=O)[O-])c1O	38.1	0	0	0	60.3	0	41.8	80.3
Cc1ccc(CN2CCN(C(=O)CCC(=O)Nc3nnc(C(C)C)s3)CC2)c(C)c1	0	0	0	0	0	0	-	-
C[N+]1=C2N[C@@H](c3ccccc3)CC(=O)N2/C(=C\c2ccccc2)[C@@H]1Cc1ccccc1	-	0	0	-	0	-	-	-
O=C(Cc1ccccc1)NC1CCCc2c1cnn2-c1ccc(F)cc1F (centres undefined)	-	0	0	-	0	-	-	-
O=C(N/N=C/c1cc(Br)c(Br)o1)c1ccc2c(c1)OCCO2	0	0	0	0	0	0	-	-
O=C(CCCN1C(=O)/C(=C\c2ccco2)SC1=S)Nc1ccc2ccccc2c1	0	0	0	0	0	0	-	-
CCCc1cc(=O)n2[nH]c(C)c(-c3ccccc3)c2n1	0	0	0	0	0	0	-	-
COc1ccc(N/N=C(/N=Nc2nc(C)cc(=O)[nH]2)c2ccccc2)cc1	70.8	0	0	0	40.2	0	76.4	41.7
Cc1ccnc(NC(=O)Nc2ccc(F)cc2)c1	0	0	0	0	0	0	-	-
COc1cc(S(=O)(=O)NCCN2CCOCC2)ccc1-n1cnnn1	0	0	0	0	0	0	-	-
C=CCn1c(SCC(=O)O)nc2sc(CC)cc2c1=O	0	0	0	0	0	0	-	-
Cc1cccc(N/C=C/c2onc(C)c2[N+](=O)[O-])c1	0	0	0	0	0	0	-	-
COc1ccc(NS(=O)(=O)c2cccc(C(=O)N/N=C/c3cn(-c4ccccc4)nc3-c3ccccc3)c2)cc1	0	0	0	0	0	0	-	-
O=[N+]([O-])c1ccccc1NC(=S)N/N=C/c1ccc(O)c(O)c1	80.2	0	0	0	51.2	20.0	73.1	36.0	BSA probe FL=0;TCR-CD3 conf=19.6
N#Cc1c(N)nc2c3c(sc(=N)c2c1N)NC(=O)CC3c1c(F)cccc1Cl (centres undefined)	63.1	0	0	0	35.1	0	0	0
O=C(O)c1ccccc1NS(=O)(=O)c1ccc(N/N=C/c2ccc(O)c(O)c2)c([N+](=O)[O-])c1	66.5	0	0	-	81.2	18.9	142.6	99.9	BSA probe FL=0;TCR-CD3 conf=42.9
SMILES	HTRA1 inh	SIAE inh	TDP2 inh	PAD4 FP inh	mABHD4 FP	TCR-CD3 inh	HTRA1 conf	ABHD4 confirm	others
COc1ccc2ccccc2c1C=NNC(=O)c1cc(-c2ccc(C)cc2)n[nH]1	-	0	0	-	0	-	-	-
CCCCCCCCCCCCCCCC(O)C[N+](C)(C)CCO (centres undefined)	+	0	0	-	38.4	0	66.0	50.7
COc1ccc(C(=O)N/C(=C\c2cn(S(=O)(=O)N(C)C)c3ccccc23)C(=O)N2CCN(C)CC2)cc1OC	0	0	0	-	0	0	-	-
CNc1ccc(Br)cc(C(=O)/C=C/c2cc(OC)ccc2OC)c1=O	38.7	17.2	0	0	37.6	0	0	40.4
CCCCC(=O)Nc1nc(C)c(-c2csc(Nc3cc(OC)ccc3OC)n2)s1	38.9	0	0	0	42.3	0	0	66.4
O=C(N/N=C/c1ccc(O)c(O)c1)NC12CC3CC(CC(C3)C1)C2	67.8	0	0	0	32.7	0	82.2	31.1
Cc1oc2c(O)c(O)ccc2c(=O)c1-c1ccccc1	51.8	0	0	0	41.2	0	40.9	0
CC1(C)CCN2CCC(C)(C)c3c(O)ccc1c32	66	0	0	0	0	0	0	-
COc1ccccc1NC(=O)Nc1nnc([C@@H]2C[C@H](O)[C@@H](CO)O2)s1	-	0	0	-	0	0	-	-
CC(=O)C1=C(c2ccccc2)OC(N)=C(C#N)C1c1ccccc1C (centres undefined)	0	0	0	0	0	0	-	-
Brc1ccc(-c2nc3ccccc3s2)s1	0	0	0	0	0	0	-	-
CCc1cc(=O)oc2cc(C)cc(OC(=O)c3ccco3)c12	48	0	0	0	0	0	0	-
CC1CCCN(C(=O)CN(C)S(=O)(=O)c2ccc3c(c2)c(=O)n(C)c(=O)n3C)C1 (centres undefined)	0	0	0	0	0	0	-	-
CS(=O)(=O)c1ccc(C(=O)N(Cc2ccccc2)c2ccccc2)cc1	0	0	0	0	0	0	-	-
Cc1cccc(Nc2nc(-c3ccc(O)c(O)c3)cs2)n1	60.0	0	0	0	33.6	0	59.1	57.3
COc1ccc(N2CCN(CCCNC(=O)CCOC(C)(C)C)CC2)cc1	-	0	0	-	0	-	-	-
O=C(O)COc1ccccc1/C=N/Nc1ccc(S(=O)(=O)Nc2ccc(Cl)cc2)cc1[N+](=O)[O-]	53.9	0	0	0	62.7	0	88.3	78.9
O=C1C(NS(=O)(=O)c2cccs2)=C(N2CCN(c3cccc(C(F)(F)F)c3)CC2)C(=O)c2ccccc21	44.9	0	0	0	43.2	0	69.5	69.9
COc1ccccc1-c1cnc(C(O)c2cc(Cl)cc(Cl)c2)[nH]1 (centres undefined)	-	0	0	-	0	0	-	-
CCn1c(SCc2nc3ccccc3c(=O)[nH]2)nnc1C(C)NC(=O)c1ccccc1F (centres undefined)	0	0	0	0	0	0	-	-
CN(C)c1ccc(/C=N/n2c(-c3ccccc3Br)n[nH]c2=S)cc1	0	0	0	0	0	0	-	-
O=C(CSc1n[nH]c(-c2ccccc2)n1)c1ccc(O)c(O)c1	72.3	0	0	0	34.4	0	66.5	0
O=[N+]([O-])c1ccccc1CCc1cnc(Cl)s1	0	0	0	0	0	0	-	-

Screens from PubChem BioAssay.
